Measurements: ChEMBL document CHEMBL1125735, “trans-hexahydroindolo[4,3-ab]phenanthridines ("benzergolines"), the first structural class of potent and selective dopamine D1 receptor agonists lacking a catechol group” (1991)

Tests used:
[1] = system: Dopamine D1 receptor (Bos taurus); test: Compound was evaluated for its potency to Dopamine D1 stimulating effect in the adenylate cyclase assay.
Bos taurus = organism: Bos taurus; test: Percent of maximal effect of 125 uM Dopamine in the adenylate cyclase assay.; type: functional
In short: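 Dopamine-sensitive adenylate cyclase assay run on bovine retina tissue.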

[2] = molecular target: D(2) dopamine receptor (Rattus norvegicus) (UniProt P61169); test: Percent of maximal inhibition by change of S2/S1 versus control at 1 uM for the cetylcholine (ACh) release as a model for Dopamine D2 receptor activation.; type: functional; parameters: scale not given: the % may be the effect or the level left
D(2) dopamine receptor (Rattus norvegicus), sequence (P61169 whole entry): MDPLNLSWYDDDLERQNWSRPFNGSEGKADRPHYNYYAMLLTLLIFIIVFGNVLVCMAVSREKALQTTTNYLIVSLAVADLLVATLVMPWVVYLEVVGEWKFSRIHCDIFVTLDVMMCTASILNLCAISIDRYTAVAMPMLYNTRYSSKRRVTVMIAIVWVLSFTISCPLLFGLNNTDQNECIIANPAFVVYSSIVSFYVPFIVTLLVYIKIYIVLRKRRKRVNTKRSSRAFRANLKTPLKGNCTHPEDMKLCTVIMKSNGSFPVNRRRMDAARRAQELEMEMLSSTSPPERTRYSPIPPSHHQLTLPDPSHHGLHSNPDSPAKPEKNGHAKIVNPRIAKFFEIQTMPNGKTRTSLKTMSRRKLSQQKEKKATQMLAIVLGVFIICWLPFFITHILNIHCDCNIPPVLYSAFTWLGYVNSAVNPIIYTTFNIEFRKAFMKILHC
In short: (§1)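 Electrically evoked acetylcholine release measured in rat striatal slices.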

[3] = molecular target: D(2) dopamine receptor (Rattus norvegicus) (UniProt P61169); test: Percent of maximal inhibition by change of S2/S1 versus control at 1 uM for the acetylcholine (ACh) release as a model for Dopamine D2 receptor activation.; type: functional; parameters: scale not given: the % may be the effect or the level left
In short: as §1

[4] = molecular target: D(2) dopamine receptor (Rattus norvegicus) (UniProt P61169); settings: 1 uM
[5] = molecular target: D(2) dopamine receptor (Rattus norvegicus) (UniProt P61169); test: Compound was evaluated for its potency to inhibit electrically evoked acetylcholine (ACh) release as a model for Dopamine D2 receptor activation.; type: functional
In short: as §1

Compound	pD2 [1]	Relative activity (Bos taurus) [%]	Control [2] [%]	Control [3] [%]	Control [4] [%]	pD2 [5]
Oc1cc2c(cc1O)C(c1ccccc1)CNCC2 (stereo not given) [SKF-38393]	6.6	58	0	–	–	–
CCN1Cc2ccccc2[C@H]2c3cccc4[nH]cc(c34)C[C@H]21	6	72	–	0	–	–
Oc1ccc([C@@H]2CNCc3ccccc32)cc1O	6	86	0	–	–	–
CCCN1Cc2ccccc2[C@H]2c3cccc4[nH]cc(c34)C[C@H]21	5.7	55	–	0	–	–
CN1Cc2ccccc2[C@H]2c3cccc4[nH]cc(c34)C[C@H]21	6.1	57	–	0	–	–
c1ccc2c(c1)CN[C@@H]1Cc3c[nH]c4cccc(c34)[C@H]21	6.3	82	–	0	–	–
CCCCN1Cc2ccccc2[C@H]2c3cccc4[nH]cc(c34)C[C@H]21	–	0	0	–	–	–
CN1CCc2cccc3c2[C@H]1Cc1ccc(O)c(O)c1-3 [APOMORPHINE]	6.2	38	–	–	85	7.5
CN1Cc2ccccc2[C@H]2c3cccc4c3C(CN4)C[C@H]21 (stereo not given in full)	–	0	0	–	–	–
CN1CCC[C@H]2c3cccc4[nH]cc(c34)C[C@H]21	5.2	24	30	–	–	7.5
